Published values collected from several papers.
Each line is one published result; the experiments were not run side by side.

Structure (SMILES) | species | matrix | route | dose | notes | Cmax
CCc1cc(C(=O)NC)c2nccc(N3CCc4c(cc(Cn5ccnc5)cc4-c4cn(C)nc4C(F)(F)F)C3=O)c2c1 | male Sprague-Dawley rat | plasma | oral | 100 mg/kg | single dose | 10100 ng/mL
COCc1nn(Cc2ccc(Cn3ccccc3=O)cc2)cc1C(=O)NCc1nccc(OC)c1F | male Sprague-Dawley rat | plasma | oral | 10 mg/kg | – | 1940 ng/mL
COCCOC(=O)C1=C(C)NC(C)=C(C(=O)OC(C)C)C1c1cccc([N+](=O)[O-])c1 (centres unmarked) | male Sprague-Dawley rat | plasma | oral | 12 mg/kg | – | 85 ng/mL
CNCc1cc(-c2ccccc2F)n(S(=O)(=O)c2cccnc2)c1 | male Sprague-Dawley rat | plasma | oral | 10 mg/kg | – | 140 ng/mL
Oc1c(Br)cc(Cl)c2cccnc12 | Sprague-Dawley rat | plasma | oral | 20 mg/kg | – | 1700 ng/mL
C#Cc1cccc(Nc2ncnc3cc(OCCOC)c(OCCOC)cc23)c1 | male Sprague-Dawley rat | plasma | oral | 12 mg/kg | single dose | 1580 ng/mL
CCOC(=O)[C@@]12C[C@@H]1[C@@H](n1ccc3c(NC)nc(C#Cc4ccc(Cl)s4)nc31)[C@H](O)[C@@H]2O | male Sprague-Dawley rat | plasma | oral | 3 mg/kg | – | 67.1 ng/mL
Cc1ccc(S(=O)(=O)n2cc3c4c2C(=O)C(NCc2ccc(Cl)cc2)=CC4=NCC3)cc1 | rat | plasma | intravenous | 5 mg/kg | single dose | 1240 ng/mL
N#Cc1[nH]nnc1-c1cccc(OCc2cc(C(F)(F)F)ccc2C(F)(F)F)c1 | male Sprague-Dawley rat | plasma | oral | 10 mg/kg | – | 4820 ng/mL
Cc1c(-c2ccccc2)cccc1N1C(=O)c2cc(CN[C@H](C(=O)O)C(C)O)c(OCc3cccc(C#N)c3)cc2C1=O (some centres unmarked) | Sprague-Dawley rat | plasma | oral | 50 mg/kg | – | 26 ng/mL
CCNC(=O)c1nc(-c2ccc3[nH]c(-c4nc(C)no4)cc3c2)c(C)[nH]1 | Sprague-Dawley rat | plasma | oral | 10 mg/kg | suspension | 2600 nM
COCc1nn(Cc2ccc(Cn3ccccc3=O)cc2)cc1C(=O)NCc1c(F)ccc(OC)c1F | male Sprague-Dawley rat | plasma | oral | 10 mg/kg | – | 2890 ng/mL
CC(C)(C)C[C@H]1N[C@@H](C(=O)NCC[C@H](O)CO)[C@H](c2cccc(Cl)c2)[C@@]12C(=O)Nc1cc(Cl)c(F)cc12 | rat | plasma | oral | 25 mg/kg | – | 6400 nM
N#Cc1ccc(Nc2nc(N)cc(Oc3c(F)cc(-c4ccc(C#N)cc4)cc3F)n2)cc1 | Sprague-Dawley rat | plasma | intravenous | 1 mg/kg | – | 251 ng/mL
CC(C)OC(=O)NC1CCN(Cc2cc(Cl)c3cccnc3c2O)CC1 | rat | blood | intraperitoneal | 30 mg/kg | – | 200 nM
COc1nc(-c2cc(C)c(N[C@@H](C)c3cc(F)cc(F)c3)nn2)ccc1-n1cnc(C)c1 | male Sprague-Dawley rat | plasma | oral | 5 mg/kg | single dose | 3240 ng/mL
O=C(Nc1cc(F)c(F)c(F)c1)c1ccc(F)c(S(=O)(=O)NCc2cccc(B(O)O)c2)c1 | male Sprague-Dawley rat | plasma | intravenous | 2 mg/kg | – | 460 ng/mL
CCc1cc(OC)c2nccc(N3CCc4c(cc(Cn5ccnc5)cc4-c4cn(C)nc4C(F)(F)F)C3=O)c2c1 | male Sprague-Dawley rat | plasma | oral | 50 mg/kg | – | 2700 ng/mL
C=CC(=O)N1CC2CC(n3nc(-c4ccc(C(=O)Nc5ccccn5)cc4)c4c(N)ncnc43)CC2C1 (centres unmarked) | male Wistar rat | plasma | oral | 300 mg/kg | – | 6140 ng/mL
N#Cc1[nH]nnc1-c1cccc(-c2cc(F)cc(C(F)(F)F)c2)c1 | male Sprague-Dawley rat | plasma | oral | 10 mg/kg | – | 5750 ng/mL
COc1ccc(C(C)=O)c(O)c1 | male Sprague-Dawley rat | plasma | oral | 100 mg/kg | – | 8460 ng/mL
O=C1N(Cc2ccccc2Cl)c2ccccc2C12NN=C(c1ccccc1)S2 (centres unmarked) | Sprague-Dawley rat | plasma | oral | 40 mg/kg | – | 1190 ng/mL
COc1cc2c3c(n(CCCN4CCOCC4)c(=O)c2cc1OC)-c1cc2c(cc1C3=O)OCO2 | female Fischer 344 rat | plasma | intravenous | 24 mg/m² | single dose | 568 ng/mL
